From ChEMBL document CHEMBL2407014, “Suberoylanilide hydroxamic acid, a histone deacetylase inhibitor, induces the production of anti-inflammatory cyclodepsipeptides from Beauveria felina” (J Nat Prod, 2013)
Starred links: 1 amine or outer side, 2 acyl side, 3 side chain; linkers in the order of their positions; H or OH if unused. Non-standard residues stand in square brackets, D forms with d. Residues, ends and D or L forms follow the SMILES beside them. ξ: configuration not given here. X1 = C[C@H]1CCN([*:1])[C@@H]1C(=O)[*:2]; X2 = CC1CCN([*:1])[C@@H]1C(=O)[*:2]; Hica(2S) = CC(C)C[C@H](O)C(=O)O; ξLac(3-iPr) = CC(C)CC(O)C(=O)O; NMeV = CN[C@H](C(=O)O)C(C)C; βAla = NCCC(=O)O

Tests used:
[1] = Cytotoxicity against human neutrophils by LDH release assay; assay type: cell-based; details: neutrophil
[2] = Antiinflammatory activity in human neutrophils assessed as inhibition of FMLP-induced superoxide anion production treated 5 mins before FMLP addition measured after 10 mins; assay type: functional, cell-based; details: Neutrophil
How it was run: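 Neutrophils from healthy adult donors' venous blood (dextran sedimentation, Ficoll centrifugation), with 0.5 mg/mL ferricytochrome c and 1 mM Ca²⁺, equilibrated 37 °C 2 min, compound 5 min, cytochalasin B (1 μg/mL) 3 min, then FMLP 100 nM for 10 min. SOD-inhibitable (100 U/mL) ferricytochrome c reduction read continuously at 550 nm; IC50 as 50% inhibition concentration.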

[3] = Antiinflammatory activity in human neutrophils assessed as inhibition of FMLP-induced elastase release treated 5 mins before FMLP addition; assay type: functional, cell-based; details: Neutrophil
How it was run: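 Neutrophils (6 × 10⁵/mL) with MeO-Suc-Ala-Ala-Pro-Val-p-nitroanilide substrate (100 μM), equilibrated 37 °C 2 min, compound 5 min, then activated with FMLP (100 nM)/cytochalasin B (0.5 μg/mL). Absorbance at 405 nm monitored continuously; results as percentage of initial elastase rate; IC50 as concentration giving 50% inhibition.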

| SMILES | IC50 [2] [µM] | IC50 [3] [µM] | Activity [1] |
| --- | --- | --- | --- |
| CC(C)C[C@@H]1OC(=O)CCNC(=O)[C@H](C(C)C)N(C)C(=O)[C@H](C(C)C)NC(=O)[C@H](Cc2ccccc2)NC(=O)[C@@H]2CCCN2C1=O (cyclo(FV[NMeV][βAla][Hica(2S)]P)) | 10 |  | Non-toxic |
| CC(C)C[C@@H]1OC(=O)CCNC(=O)[C@H](C(C)C)N(C)C(=O)[C@H](C(C)C)NC(=O)[C@H](Cc2ccccc2)NC(=O)[C@@H]2[C@@H](C)CCN2C1=O (cyclo(FV[NMeV][βAla][Hica(2S)][X1])) | 10.9 | 10 | Non-toxic |
| CC(C)CC1OC(=O)CCNC(=O)[C@H](C(C)C)N(C)C(=O)[C@H](C(C)C)N(C)C(=O)[C@H](Cc2ccccc2)NC(=O)[C@@H]2C(C)CCN2C1=O (stereo not given in full) [ISARIDIN C2] (cyclo(F[NMeV][NMeV][βAla][ξLac(3-iPr)][X2])) | 10.1 | 12.1 | Non-toxic |
| CC(C)CC1OC(=O)CCNC(=O)[C@H](C(C)C)N(C)C(=O)[C@H](C(C)C)N(C)C(=O)[C@H](Cc2ccccc2)NC(=O)[C@@H]2CCCN2C1=O (stereo not given in full) [ISARIDIN E] (cyclo(F[NMeV][NMeV][βAla][ξLac(3-iPr)]P)) | 12.2 | 12.8 | Non-toxic |

Now from value to compound, other results behind:

| IC50 [2] [µM] | IC50 [3] [µM] | SMILES | Activity [1] |
| --- | --- | --- | --- |
| 0.69 | 6.72 | O=c1c(-c2ccc(O)cc2)coc2cc(O)cc(O)c12 [GENISTEIN] |  |
|  | 15.1 | CC[C@H](C)[C@@H]1NC(=O)[C@@H]2[C@@H](C)CCN2C(=O)[C@@H](CC(C)C)OC(=O)CCNC(=O)[C@H](C)N(C)C(=O)[C@H](C(C)C)N(C)C1=O [ROSEOCARDIN] | Non-toxic |
